Results published in BindingDB's records for doi:10.1016/s0960-894x(01)00689-8 (Niddk, 2001).

Key:
[1] = Binding affinity for gamma-S binding assay
[2] = target: Delta-type opioid receptor (Rattus norvegicus, UniProt P33533); test: Binding affinity for delta opioid receptor by displacing [3H]DADL was determined
Summary of the method: (§1)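 Radioligand displacement binding at opioid receptors, with Ki values derived. Each receptor used its own radioligand: mu was [3H]DAMGO, delta was [3H]DADL and kappa was [3H]U69593.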

[3] = Binding affinity for gamma-S binding assay; Inactive
[4] = target: Mu-type opioid receptor (Rattus norvegicus, UniProt P33535); test: Binding affinity for mu opioid receptor by displacing [3H]-DAMGO was determined
Summary of the method: as §1

[5] = target: Kappa-type opioid receptor (Cavia porcellus, UniProt P41144); test: Binding affinity for kappa opioid receptor by displacing [3H]U-69593 was determined
Summary of the method: as §1

Chain of Mu-type opioid receptor (P33535 whole entry): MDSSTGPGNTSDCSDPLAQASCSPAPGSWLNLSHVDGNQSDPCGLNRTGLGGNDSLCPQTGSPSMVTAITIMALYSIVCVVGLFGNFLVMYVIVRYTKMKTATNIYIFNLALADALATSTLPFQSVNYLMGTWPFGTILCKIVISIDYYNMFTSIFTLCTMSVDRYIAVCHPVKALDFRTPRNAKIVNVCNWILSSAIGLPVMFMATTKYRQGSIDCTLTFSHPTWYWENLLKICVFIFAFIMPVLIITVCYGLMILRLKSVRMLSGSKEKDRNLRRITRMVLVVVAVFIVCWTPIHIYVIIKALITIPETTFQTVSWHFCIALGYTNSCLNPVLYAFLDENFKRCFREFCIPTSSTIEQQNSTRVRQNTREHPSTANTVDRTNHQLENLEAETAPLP
Chain of Delta-type opioid receptor (P33533 whole entry): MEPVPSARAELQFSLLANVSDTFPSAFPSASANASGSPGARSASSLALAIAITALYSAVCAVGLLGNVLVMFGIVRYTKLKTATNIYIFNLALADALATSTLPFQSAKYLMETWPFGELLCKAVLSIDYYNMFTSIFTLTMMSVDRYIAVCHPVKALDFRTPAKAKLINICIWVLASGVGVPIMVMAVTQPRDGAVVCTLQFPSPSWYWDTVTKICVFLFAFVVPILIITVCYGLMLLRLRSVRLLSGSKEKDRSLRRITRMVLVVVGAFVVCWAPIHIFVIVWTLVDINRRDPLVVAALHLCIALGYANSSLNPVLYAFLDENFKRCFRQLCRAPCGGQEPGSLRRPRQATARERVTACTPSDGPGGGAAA
Chain of Kappa-type opioid receptor (P41144 whole entry): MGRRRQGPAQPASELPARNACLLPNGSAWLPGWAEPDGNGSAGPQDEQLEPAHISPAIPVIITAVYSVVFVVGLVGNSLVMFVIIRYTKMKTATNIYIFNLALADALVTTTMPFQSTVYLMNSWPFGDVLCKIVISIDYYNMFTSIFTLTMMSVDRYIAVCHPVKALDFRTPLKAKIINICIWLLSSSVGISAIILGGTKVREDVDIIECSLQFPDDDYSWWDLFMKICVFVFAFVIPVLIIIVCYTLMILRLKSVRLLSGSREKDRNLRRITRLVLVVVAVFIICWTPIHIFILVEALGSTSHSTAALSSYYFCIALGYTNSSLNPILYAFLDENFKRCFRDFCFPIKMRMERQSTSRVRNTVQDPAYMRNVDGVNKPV

Structure (SMILES) | Ki [1] [nM] | Ki [2] [nM] | Ki [3] [nM] | Ki [4] [nM] | Ki [5] [nM]
CN1CC[C@]23c4c5ccc(O)c4O[C@H]2c2[nH]c4ccccc4c2C[C@H]3[C@H]1C5 | 15 | 2.4 |  |  | 
CCCC[C@H]1c2c([nH]c3ccccc23)[C@@H]2Oc3c(OC)ccc4c3C23CCN(C)C(C4)C13 (some centres not stated) [Indole Derivative] |  | 370 | > 750 | > 4300 | 
C/C=C/C(=O)N1CCC23c4c5ccc(O)c4O[C@H]2c2[nH]c4ccccc4c2[C@H](C)C3C1C5 (some centres not stated) |  | 2.3 |  |  | 120
C[C@H]1c2c([nH]c3ccccc23)[C@@H]2Oc3c(O)ccc4c3C23CCN(CC2CC2)C(C4)C13 (some centres not stated) |  | 2.3 |  | 66 | 36
COc1ccc2c3c1O[C@H]1c4[nH]c5ccccc5c4CC4C(C2)N(C)CCC341 (some centres not stated) [Indole Derivative] | 290 | 95 |  | > 5000 | 
COc1ccc2c3c1O[C@H]1c4[nH]c5ccccc5c4[C@H](C)C4C(C2)N(C)CCC341 (some centres not stated) [Indole Derivative] | 330 | 27 |  | > 4800 | 
C[C@H]1c2c([nH]c3ccccc23)[C@@H]2Oc3c(O)ccc4c3C23CCN(C)C(C4)C13 (some centres not stated) [Indole Derivative] | 49 | 0.7 |  | 240 | 
CCCC[C@H]1c2c([nH]c3ccccc23)[C@@H]2Oc3c(O)ccc4c3C23CCN(C)C(C4)C13 (some centres not stated) [Indole Derivative] | 46 | 22 |  | 1100 | 
